Source: ChEMBL document CHEMBL3259543 (Bioorg Med Chem Lett, 2014)

Tests used:
Protease [1] = target: T1, Protease (Human immunodeficiency virus 1, UniProt Q9YQ12); assay: Inhibition of purified HIV-1 protease using [Arg-Glu(EDANS)-Ser-Gin-Asn-Tyr-Ile-Val-Gin-Lys(dabcyl)-Arg) as fluorogenic substrate at 50 ng/ml by fluorescence assay
Protease [2] = target: T1, Protease; assay: Inhibition of purified HIV-1 protease using [Arg-Glu(EDANS)-Ser-Gin-Asn-Tyr-Ile-Val-Gin-Lys(dabcyl)-Arg) as fluorogenic substrate at 2 ng/ml by fluorescence assay
Protease [3] = target: T1, Protease; assay: Inhibition of purified HIV-1 protease using [Arg-Glu(EDANS)-Ser-Gin-Asn-Tyr-Ile-Val-Gin-Lys(dabcyl)-Arg) as fluorogenic substrate by fluorescence assay
Procedure, shortened: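 Wild-type HIV-1 protease, cloned, expressed in Escherichia coli and purified. Inhibitors dissolved in DMSO and diluted. Incubation at 30 °C in 0.1 M sodium acetate, 1 M NaCl, 1 mM DTT, 1 mM EDTA, 3% DMSO, pH 5.0, with the EDANS/dabcyl fluorogenic peptide substrate. Cleavage read by fluorescence in a microplate reader.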

Protease [4] = target: T1, Protease; assay: Inhibition of purified HIV-1 protease using [Arg-Glu(EDANS)-Ser-Gin-Asn-Tyr-Ile-Val-Gin-Lys(dabcyl)-Arg) as fluorogenic substrate at 0.08 ng/ml by fluorescence assay
Protease [5] = target: T1, Protease; assay: Inhibition of purified HIV-1 protease using [Arg-Glu(EDANS)-Ser-Gin-Asn-Tyr-Ile-Val-Gin-Lys(dabcyl)-Arg) as fluorogenic substrate at 0.4 ng/ml by fluorescence assay
Protease [6] = target: T1, Protease; assay: Inhibition of purified HIV-1 protease using [Arg-Glu(EDANS)-Ser-Gin-Asn-Tyr-Ile-Val-Gin-Lys(dabcyl)-Arg) as fluorogenic substrate at 10 ng/ml by fluorescence assay
[7] = target: Protease (Human immunodeficiency virus 1) (UniProt Q9YQ12); assay: Inhibition of purified HIV-1 protease using [Arg-Glu(EDANS)-Ser-Gin-Asn-Tyr-Ile-Val-Gin-Lys(dabcyl)-Arg) as fluorogenic substrate at 10 nM by fluorescence assay
Protease (Human immunodeficiency virus 1), sequence (Q9YQ12 as listed by the source): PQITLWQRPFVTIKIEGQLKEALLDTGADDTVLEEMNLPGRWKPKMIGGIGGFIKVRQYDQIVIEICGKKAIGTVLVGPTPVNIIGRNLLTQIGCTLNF

T1 sequence (Q9YQ12 whole entry): as the sequence (Q9YQ12 as listed by the source) above

SMILES | Inhibition (Protease [1]) [%] | Inhibition (Protease [2]) [%] | IC50 (Protease [3]) [nM] | Inhibition (Protease [4]) [%] | Inhibition (Protease [5]) [%] | Inhibition (Protease [6]) [%] | inhibition [7] [%]
COc1ccc(S(=O)(=O)N(CC(C)C)C[C@@H](O)[C@H](Cc2ccccc2)NC(=O)O[C@H]2CO[C@H]3[C@@H]2OC[C@H]3OC)cc1 | 96.2 | 93.5 | 0.05 | 53.7 | 83.2 | 102 | 
COc1ccc(S(=O)(=O)N(CC(C)C)C[C@@H](O)[C@H](Cc2ccccc2)NC(=O)O[C@H]2CO[C@H]3[C@@H]2OC[C@H]3O)cc1 | 97.2 | 99.5 | 0.1 | 51.4 | 74.2 | 98 | 
CO[C@@H]1CO[C@H]2[C@@H]1OC[C@@H]2OC(=O)N[C@@H](Cc1ccccc1)[C@H](O)CN(CC(C)C)S(=O)(=O)c1ccc(N)cc1 | 97 | 103 | 0.36 | 40.6 | 59.6 | 100 | 

Continued, values first:

Inhibition (Protease [1]) [%] | Inhibition (Protease [2]) [%] | IC50 (Protease [3]) [nM] | Inhibition (Protease [4]) [%] | Inhibition (Protease [5]) [%] | Inhibition (Protease [6]) [%] | inhibition [7] [%] | SMILES
94.7 | 94.2 | 0.12 | 47.2 | 75.7 | 98.6 |  | CC(C)CN(C[C@@H](O)[C@H](Cc1ccccc1)NC(=O)O[C@H]1CO[C@H]2[C@@H]1OC[C@H]2O[N+](=O)[O-])S(=O)(=O)c1ccc(N)cc1
98.3 | 80.7 | 0.43 | 33.7 | 57.7 | 95.4 |  | CC(C)CN(C[C@@H](O)[C@H](Cc1ccccc1)NC(=O)O[C@H]1CO[C@H]2[C@@H]1OC[C@H]2O)S(=O)(=O)c1ccc(N)cc1
 |  |  |  |  |  | 96.9 | CC(C)(C)NC(=O)[C@@H]1CN(Cc2cccnc2)CCN1C[C@@H](O)C[C@@H](Cc1ccccc1)C(=O)N[C@H]1c2ccccc2C[C@H]1O
93.1 | 93.1 | 0.11 | 53.7 | 62.6 | 100 |  | COc1ccc(S(=O)(=O)N(CC(C)C)C[C@@H](O)[C@H](Cc2ccccc2)NC(=O)O[C@H]2CO[C@H]3[C@@H]2OC[C@H]3O[N+](=O)[O-])cc1
